Results taken from ChEMBL document CHEMBL4834477, “Synthesis and biological evaluation of novel purinyl quinazolinone derivatives as PI3Kδ-specific inhibitors for the treatment of hematologic malignancies” (Bioorg Med Chem, 2021).
Activity calls are given as the source filed them. No cut-off for these calls is given here.

Tests used:
[1] = biological target: Phosphatidylinositol 4,5-bisphosphate 3-kinase catalytic subunit beta isoform (Homo sapiens, UniProt P42338); assay: Inhibition of recombinant human full length His-tagged p110beta expressed in baculovirus expression system measured after 60 mins in presence of ATP by ATP-competitive binding assay
Procedure, shortened: (§1)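 SelectScreen ATP-competitive assay using 10-point titration with 1 μM top final compound concentration. Kinase, substrate and ATP mixed in 30 mM HEPES buffer and reacted 60 min. IC50 taken as the mean of three independent experiments.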

[2] = biological target: T1, Phosphatidylinositol 4,5-bisphosphate 3-kinase catalytic subunit delta isoform (Homo sapiens) (UniProt O00329); assay: Inhibition of PI3Kdelta in human SU-DHL-5 cells assessed as inhibition of S6 phosphorylation at 1 to 5 uM measured after 3 hrs by western blot assay; type: cell-based; settings: dose 1-5 µM
T1 sequence (whole entry): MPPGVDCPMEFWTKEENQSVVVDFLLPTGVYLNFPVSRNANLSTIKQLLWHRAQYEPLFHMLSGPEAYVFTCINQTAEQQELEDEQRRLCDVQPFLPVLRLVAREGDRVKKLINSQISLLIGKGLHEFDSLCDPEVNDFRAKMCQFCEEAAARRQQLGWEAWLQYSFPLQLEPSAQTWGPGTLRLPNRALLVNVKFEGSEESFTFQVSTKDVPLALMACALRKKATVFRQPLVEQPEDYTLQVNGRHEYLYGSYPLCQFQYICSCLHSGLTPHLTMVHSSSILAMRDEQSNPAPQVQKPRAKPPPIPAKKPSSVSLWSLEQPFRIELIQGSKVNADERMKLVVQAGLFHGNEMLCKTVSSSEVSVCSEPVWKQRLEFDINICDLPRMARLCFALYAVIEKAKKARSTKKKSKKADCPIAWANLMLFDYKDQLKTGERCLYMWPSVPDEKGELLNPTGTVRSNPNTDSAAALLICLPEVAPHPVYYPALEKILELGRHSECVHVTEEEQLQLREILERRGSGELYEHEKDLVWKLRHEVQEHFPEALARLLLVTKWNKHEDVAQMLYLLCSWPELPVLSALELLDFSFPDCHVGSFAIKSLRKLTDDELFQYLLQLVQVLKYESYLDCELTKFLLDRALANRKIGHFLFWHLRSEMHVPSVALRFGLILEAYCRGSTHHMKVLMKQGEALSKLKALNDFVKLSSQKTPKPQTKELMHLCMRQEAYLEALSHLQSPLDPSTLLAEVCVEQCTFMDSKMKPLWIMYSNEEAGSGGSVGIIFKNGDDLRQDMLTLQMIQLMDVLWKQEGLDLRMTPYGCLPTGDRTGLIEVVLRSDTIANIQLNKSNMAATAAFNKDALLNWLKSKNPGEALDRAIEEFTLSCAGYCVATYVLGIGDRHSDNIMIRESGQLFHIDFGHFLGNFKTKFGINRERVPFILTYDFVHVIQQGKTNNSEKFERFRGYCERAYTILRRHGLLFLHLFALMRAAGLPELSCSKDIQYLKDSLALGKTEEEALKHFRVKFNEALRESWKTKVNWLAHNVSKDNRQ
Procedure, shortened: (§2)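 Treatment lasted 3 h: SUDHL-5 at 1 μM, MOLT-4 at 5 μM. Cells washed twice in cold PBS and lysed. Proteins resolved on 10–12% SDS-PAGE and blotted to PVDF. Probed for p-AKT S473, p-AKT T308, p-S6 and p-4E-BP1, with β-actin as loading control.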

[3] = Cytotoxicity against human MRC5 cells assessed as inhibition of cell viability at 20 uM measured after 48 hrs by MTT assay; type: cell-based; settings: read-out: INH
Procedure, shortened: (§3)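 MTT assay in MRC-5 cells seeded at 2×10^6 cells/mL. Compound given in 1% FBS EMEM for 48 h at 37 °C in CO2. MTT solution then added for 3 h at 37 °C. Medium removed and formazan dissolved in DMSO.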

SU-DHL-5 [4] = assay: Antiproliferative activity against human SU-DHL-5 cells assessed as cell viability at 10 uM by CellTiter-Glo luminescent cell viability assay (reference value: 100%); type: functional; settings: read-out: Activity
[5] = biological target: T1, Phosphatidylinositol 4,5-bisphosphate 3-kinase catalytic subunit delta isoform (Homo sapiens); assay: Inhibition of PI3Kdelta in human SU-DHL-5 cells assessed as inhibition of AKT phosphorylation at Ser473 residue at 1 to 5 uM measured after 3 hrs by western blot assay; type: cell-based; settings: dose 1-5 µM; procedure, shortened: as §2
[6] = Toxicity in Balb/c nude mouse xenografted with human MOLT-4 cells assessed as changes in body weight at 10 mg/kg, po administered via gavage qd for 57 days; type: organism-based; settings: in vivo, 1368 h, dose 10 mg/kg/day, time 57 day
Procedure, shortened: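 MOLT-4 cells (2×10^6 in 0.1 mL D-PBS) implanted subcutaneously on the back of BALB/c-nude mice. Once tumours grew, mice were dosed daily by oral gavage at 10 mg/kg for 57 consecutive days. Tumours measured by caliper, with volume = ½ × […]. Body weight was tracked over the same period.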

[7] = Cmax in Sprague-Dawley rat at 1 mg/kg, po measured for 24 hrs by LC-MS/MS analysis; type: ADME, organism-based; parameters: route oral, dose 1 mg/kg, time 24 hrs; settings: in vivo
Procedure, shortened: (§4)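 Sprague-Dawley rats dosed orally at 1 or 3 mg/kg, three animals per group. Blood sampled at 0.25, 0.5, 1, 2, 4, 8 and 24 h post-dose. Plasma separated by centrifugation, extracted and quantified by LC-MS/MS. PK parameters (Cmax, AUClast, Tmax, t1/2) derived by non-compartmental software.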

SU-DHL10 = assay: Induction of apoptosis in human SU-DHL-10 cells assessed as viable cells at 20 uM measured after 24 hrs by AnnexinV-FITC/PI staining based flowcytometry method (reference value: 90%); type: functional; settings: read-out: Activity
Procedure, shortened: (§5)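 Cells exposed to 20 μM compound for 24 h, washed with cold PBS, and stained with Annexin V-FITC and propidium iodide for 15 min at room temperature. Viable, early apoptotic, late apoptotic and necrotic populations quantified by flow cytometry.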

[8] = Half life in Sprague-Dawley rat at 1 mg/kg, po measured for 24 hrs by LC-MS/MS analysis; type: ADME, organism-based; settings: in vivo; procedure, shortened: as §4
MOLT-4 = assay: Induction of apoptosis in human MOLT-4 cells assessed as necrotic cells at 20 uM measured after 24 hrs by AnnexinV-FITC/PI staining based flowcytometry method (reference value: 0.51%); type: functional; procedure, shortened: as §5
MRC5 = assay: Cytotoxicity against human MRC5 cells assessed as inhibition of cell viability measured after 48 hrs by MTT assay; type: cell-based; settings: MRC5, 48 h; procedure, shortened: as §3
[9] = biological target: Phosphatidylinositol 4,5-bisphosphate 3-kinase catalytic subunit gamma isoform (Homo sapiens, UniProt P48736); assay: Inhibition of recombinant human full length His-tagged p110gamma expressed in baculovirus expression system measured after 60 mins in presence of ATP by ATP-competitive binding assay; procedure, shortened: as §1
SU-DHL-5 [10] = assay: Antiproliferative activity against human SU-DHL-5 cells assessed as reduction in cell viability at 10 uM by CellTiter-Glo luminescent cell viability assay relative to idelalisib; type: functional
Procedure, shortened: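 Cells were seeded at 5x10^4 per well and exposed to the compound at a single concentration: 10 μM for SUDHL-5 and 20 μM for MOLT-4. CellTiter-Glo reagent was added 1:1, mixed for 2 min to lyse the cells, and held 10 min at room temperature before reading luminescence. Readings were background-subtracted and normalized to control wells.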

Homo sapiens = species on record: Homo sapiens; assay: Selectivity ratio of IC50 for recombinant human full length His-tagged p110gamma expressed in baculovirus expression system to IC50 for recombinant human full length His-tagged p110delta/p85alpha expressed in baculovirus expression system

Chain of Phosphatidylinositol 4,5-bisphosphate 3-kinase catalytic subunit beta isoform (P42338 whole entry, canonical isoform): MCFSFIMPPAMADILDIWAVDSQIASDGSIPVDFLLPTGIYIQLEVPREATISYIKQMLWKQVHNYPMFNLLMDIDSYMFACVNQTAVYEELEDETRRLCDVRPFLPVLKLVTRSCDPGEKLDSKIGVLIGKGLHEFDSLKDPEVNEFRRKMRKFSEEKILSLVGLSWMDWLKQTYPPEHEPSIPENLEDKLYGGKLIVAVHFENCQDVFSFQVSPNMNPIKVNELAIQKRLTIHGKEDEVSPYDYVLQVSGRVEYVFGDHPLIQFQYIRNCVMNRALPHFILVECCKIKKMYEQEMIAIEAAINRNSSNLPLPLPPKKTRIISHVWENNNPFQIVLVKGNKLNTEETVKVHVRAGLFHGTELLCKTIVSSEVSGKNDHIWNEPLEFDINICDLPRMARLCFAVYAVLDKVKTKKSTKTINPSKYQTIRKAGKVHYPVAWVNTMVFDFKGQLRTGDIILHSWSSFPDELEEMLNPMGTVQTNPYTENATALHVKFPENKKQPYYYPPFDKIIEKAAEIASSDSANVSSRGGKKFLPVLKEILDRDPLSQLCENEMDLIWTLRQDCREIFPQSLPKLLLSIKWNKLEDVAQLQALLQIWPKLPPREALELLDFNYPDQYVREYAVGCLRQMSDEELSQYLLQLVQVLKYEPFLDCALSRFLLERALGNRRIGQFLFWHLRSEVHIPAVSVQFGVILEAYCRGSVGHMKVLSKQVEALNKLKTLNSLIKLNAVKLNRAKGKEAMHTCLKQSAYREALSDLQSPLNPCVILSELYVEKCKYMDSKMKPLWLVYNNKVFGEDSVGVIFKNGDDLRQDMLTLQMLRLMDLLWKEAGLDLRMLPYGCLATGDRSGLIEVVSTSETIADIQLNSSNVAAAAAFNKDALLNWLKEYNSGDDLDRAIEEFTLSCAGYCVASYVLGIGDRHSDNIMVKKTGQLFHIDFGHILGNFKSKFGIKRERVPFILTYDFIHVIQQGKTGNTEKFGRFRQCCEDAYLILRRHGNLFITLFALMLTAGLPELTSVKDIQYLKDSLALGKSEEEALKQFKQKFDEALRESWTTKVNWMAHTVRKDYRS
Chain of Phosphatidylinositol 4,5-bisphosphate 3-kinase catalytic subunit gamma isoform (P48736 whole entry, canonical isoform): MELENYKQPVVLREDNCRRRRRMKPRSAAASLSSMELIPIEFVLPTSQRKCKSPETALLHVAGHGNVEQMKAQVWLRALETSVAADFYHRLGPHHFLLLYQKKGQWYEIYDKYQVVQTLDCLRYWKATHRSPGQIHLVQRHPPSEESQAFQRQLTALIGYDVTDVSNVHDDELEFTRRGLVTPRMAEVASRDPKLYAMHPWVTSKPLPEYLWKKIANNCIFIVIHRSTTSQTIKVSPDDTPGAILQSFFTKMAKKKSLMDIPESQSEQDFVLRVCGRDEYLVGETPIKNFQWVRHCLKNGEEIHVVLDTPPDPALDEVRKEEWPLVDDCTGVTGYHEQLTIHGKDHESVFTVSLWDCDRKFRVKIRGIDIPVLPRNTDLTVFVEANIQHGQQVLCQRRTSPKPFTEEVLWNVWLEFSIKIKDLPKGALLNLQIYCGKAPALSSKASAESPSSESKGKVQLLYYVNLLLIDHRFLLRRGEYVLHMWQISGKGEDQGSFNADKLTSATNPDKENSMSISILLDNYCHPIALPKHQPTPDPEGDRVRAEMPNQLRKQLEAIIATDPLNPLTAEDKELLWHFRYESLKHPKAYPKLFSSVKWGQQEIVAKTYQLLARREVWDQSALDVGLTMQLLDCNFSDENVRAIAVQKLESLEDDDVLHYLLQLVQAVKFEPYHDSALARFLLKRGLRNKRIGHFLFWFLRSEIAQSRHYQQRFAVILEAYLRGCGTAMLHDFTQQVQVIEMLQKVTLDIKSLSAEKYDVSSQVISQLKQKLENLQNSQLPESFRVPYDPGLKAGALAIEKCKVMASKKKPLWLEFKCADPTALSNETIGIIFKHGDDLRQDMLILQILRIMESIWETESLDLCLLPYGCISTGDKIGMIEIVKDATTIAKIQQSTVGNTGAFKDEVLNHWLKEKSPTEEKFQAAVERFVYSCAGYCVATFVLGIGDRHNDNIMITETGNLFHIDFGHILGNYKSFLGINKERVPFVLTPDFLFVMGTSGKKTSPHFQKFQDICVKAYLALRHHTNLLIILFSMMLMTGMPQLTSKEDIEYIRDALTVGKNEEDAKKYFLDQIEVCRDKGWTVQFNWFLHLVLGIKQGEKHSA

Row | IC50 [1] | inhibition [2] | inhibition [5] | Cmax [7] | half-life [8] | IC50 [9] | Ratio IC50 (Homo sapiens) | SMILES | cytotoxicity at 48 h, 20 µM [3] | viability at 10 µM (SU-DHL-5 [4]) | Activity [6] | viability at 20 µM (SU-DHL10) | Activity (MOLT-4) | IC50 (MRC5) | fold change (FC) (SU-DHL-5 [10])
1 | 199 nM | Active | Active | 18.3 ng/mL | 10.2 h | 19.1 nM |  | O=c1c2c(F)cccc2nc([C@@H](Nc2ncnc3nc[nH]c23)C2CC2)n1-c1ccccc1 | 3.93% | 34.8% | Non-Toxic | 19.7% | 2.47% | > 100000 nM | 
2 |  | Active | Active |  |  |  | 95.5 | Cc1cccc2nc([C@@H](Nc3ncnc4nc[nH]c34)C3CC3)n(-c3ccccc3)c(=O)c12 | 23.1% | 20.2% | Non-Toxic | 15% | 3.3% | 49100 nM | 5
